GRK2 aptamer HTS = blocks RNA aptamer binding to human GRK2. P25098. bead flow cytometry, FAM-aptamer displacement from GRK2. inhibition of aptamer binding, % at 10 µM. 330,000 tested, 0.59% active;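 active means inhibition of aptamer binding above 40%, roughly 3 SD of noise, on plates passing a quality check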;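 further: median bead fluorescence of bound FAM aptamer so fluorescent compounds give negative values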
Target sequence (P25098 whole entry, looked up): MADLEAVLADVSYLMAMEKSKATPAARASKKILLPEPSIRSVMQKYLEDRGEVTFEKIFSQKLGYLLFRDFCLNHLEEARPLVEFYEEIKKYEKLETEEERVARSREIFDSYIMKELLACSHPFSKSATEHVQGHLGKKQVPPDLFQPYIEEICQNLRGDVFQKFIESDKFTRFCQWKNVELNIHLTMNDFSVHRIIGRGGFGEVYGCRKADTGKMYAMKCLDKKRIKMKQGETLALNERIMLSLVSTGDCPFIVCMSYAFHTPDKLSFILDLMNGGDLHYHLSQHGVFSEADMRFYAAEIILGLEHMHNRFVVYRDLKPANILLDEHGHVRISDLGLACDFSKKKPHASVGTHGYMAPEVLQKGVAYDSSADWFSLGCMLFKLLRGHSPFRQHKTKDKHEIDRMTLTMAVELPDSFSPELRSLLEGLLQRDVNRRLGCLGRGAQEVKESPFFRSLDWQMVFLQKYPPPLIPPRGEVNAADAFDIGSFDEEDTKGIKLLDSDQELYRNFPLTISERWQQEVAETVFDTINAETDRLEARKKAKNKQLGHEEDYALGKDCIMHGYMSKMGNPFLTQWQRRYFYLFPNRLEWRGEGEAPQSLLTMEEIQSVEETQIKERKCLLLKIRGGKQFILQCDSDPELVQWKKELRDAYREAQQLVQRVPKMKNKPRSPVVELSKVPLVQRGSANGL
Keap1-Nrf2 PPI = disrupts human Keap1 binding to Nrf2 peptide | Q14145 | Keap1 Kelch-Nrf2 peptide fluorescence polarization, 1536-well | inhibition, % at 9.4 µM | 340,000 tested, 0.15% active | AID 504523; in the data active means inhibition above about 12%; inconclusive means no clear call, values can overlap the other calls; inactive means below about 7.3%;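 further: human Keap1 Kelch domain with fluorescein labeled Nrf2 9mer peptide probe; 0% = neutral control wells and 100% = peptide positive control; higher means more block of Keap1 binding to Nrf2 peptide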
EBV gp42 inh = inhibitors of Epstein-Barr virus glycoprotein 42; Fluorescence polarization binding assay, mP read-out; 220,000 tested, 0.42% active; Q1HVG2; inhibition, % (tested at 21.74 µM); AID 1085; in the data active means inhibition above about 50%
T cell HTS = T cell immune modulation candidate; 2C CD8+ T cell-vesicle binding, flow cytometry; stronger effect = lower value; response (vesicle binding), % at 7 µM; 330,000 tested, 0.068% active;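 active means response, share of CD8 T cells binding vesicles, and their 90th percentile fluorescence all below set limits, cut at about 80% in these data, passing the limit was not always enough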;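 further: values below 100% mean blocked vesicle binding to the CD8+ T cells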
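Benchmarks: naked versus QL9-loaded vesicles / Assay system: purified 2C TCR transgenic mouse naive CD8+ T cells / Technique: high-throughput flow cytometry with anti-B7-1 and anti-CD8 staining / Timing: Cell–vesicle co-incubation 1.5 h at 37 °C, staining 20 min on ice / Read-out: percent CD8+ FL2 mean versus row control / Probe or stimulus: QL9-loaded Drosophila micro-vesicles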
MEX-5 binding = C. elegans MEX-5 TCR-2 RNA binding activity. MEX-5/FITC-TCR2 RNA binding, fluorescence polarization; stronger effect = lower value. Q9XUB2. activity score (negative = inhibition of binding), % at 10 µM. 300,000 tested, 0.38% active;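 active means inhibition past about -25% in most replicates, and total fluorescence under double the plate's negative control median, limit read from the data; inconclusive means replicates evenly split on the limit, or fluorescence at least double controls; inactive means too little inhibition in most replicates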;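 further: 0% = DMSO and -100% = 5 µM competing unlabeled TCR2 RNA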
LANA DNA inh = blocks KSHV LANA C-terminal domain binding to DNA; MBP-C-LANA/FAM-LBS DNA binding, fluorescence polarization; 340,000 tested, 0.078% active; inhibition, % at 9 µM; AID 504423;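 active means highest replicate inhibition at or above 60% at 9 µM, even if other replicates fall short; inactive means all replicates below 60% inhibition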;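 further: 0% = neutral control wells and 100% = 4 µM acridine orange control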
GRK2 inh confirm = human GRK2 inhibition confirmation, cherry pick 1 | bead-bound GRK2, FAM-aptamer displacement, flow cytometry | AID 504451 | shares compounds with GRK2 aptamer HTS | aptamer displacement, % at 10 µM | 2,000 tested, 4% active;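 active means aptamer displacement above 40%, near three times the noise of non-fluorescent compounds, on plates passing quality checks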;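 further: negative values mostly reflect intrinsic compound fluorescence rather than true enhancement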
FAM quench CP1 = counter-screen for GRK2 aptamer inhibitors: fluorescent aptamer quenchers; shares compounds with GRK2 aptamer HTS; Carboxyfluorescein RNA aptamer on beads, flow cytometry quenching; stronger effect = lower value; fluorescence response (% of DMSO), % at 10 µM; AID 504580; 2,000 tested, under 10 active;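 active means compounds that quench the bead-bound fluorescent RNA probe, cutting fluorescence to under half of the solvent control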;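 further: counterscreen run without GRK2 so only probe quenching by compound is measured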
GRK2 CP2 = human GRK2 inhibition confirmation, cherry pick 2. 360 tested, under 10 active. shares compounds with GRK2 aptamer HTS. bead-bound GRK2, FAM-aptamer displacement, flow cytometry. inhibition of aptamer binding, % at 10 µM;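 active means inhibition of aptamer binding above 40%, about triple the noise seen with nonglowing compounds, on plates passing quality control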;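 further: negative values mostly come from compounds that fluoresce themselves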
FAM quench CP2 = counter-screen for GRK2 binding hits: quenchers of fluorescent RNA aptamer. shares compounds with GRK2 aptamer HTS. carboxyfluorescein RNA aptamer beads, flow cytometry quenching; stronger effect = lower value. fluorescence response vs DMSO, % at 10 µM. 360 tested, under 10 active. AID 588494;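 active means response vs DMSO under 50%, meaning signal dropped by over half, treated as fluorescence quencher; inconclusive means no clear call, values can overlap the other calls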;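 further: labelled aptamer on streptavidin beads without GRK2 as a quench counter-screen; 100% = bead fluorescence of DMSO wells and lower means quenching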
Numbers without * were called inactive; i = inactive; ? = inconclusive; . = not tested or not shown; ! = a repeat was not active. A selection: hits, their analogues and other compounds. The true share with any hit is near 1.3%.

SMILES	GRK2 aptamer HTS	Keap1-Nrf2 PPI	EBV gp42 inh	T cell HTS	MEX-5 binding	LANA DNA inh	GRK2 inh confirm	FAM quench CP1	others
Nc1nc(=S)c2ncn(C3OC(CO)C(O)C3O)c2[nH]1 (stereo unspecified)	87*	5	12	225	-17	32	8	101
C=CCN1C(=O)/C(=C2/Sc3ccc(OC)cc3N2C)SC1=Nc1ccc(OC)cc1	0	.	-23	198	-1	.	.	.
CN(C)C(=O)CCc1ccc2c3c([nH]c2c1)[C@]1(CCc2ccccc2)[C@@H](C(=O)N2CCCCC2)C[C@H](CC(=O)NCc2ccco2)C(=O)N1CC3	0	-1	.	.	.	-2	.	.
O=C(Cc1ccccc1)Nc1ccc2c(c1)C(=O)N(CC1CCCO1)C2=O (stereo unspecified)	100*	-3	-5	207	0	0	-1	96
COc1ccc(C2=NO[C@@H]3C(=O)N(C4CCCCC4)C(=O)[C@H]23)cc1OC	2	-3	-5	44	-1	0	.	.
CCc1nnc(NS(=O)(=O)c2ccc(NC(=O)COc3ccc4ccccc4c3)cc2)s1	51*	-3	-7	30	4	0	3	98
Cc1ccc(C)c(OCC(=O)N(C)CC(=O)Nc2ccc(Cl)c(C(F)(F)F)c2)c1	79*	-7	.	138	.	0	0	103
NC(=O)CSc1nnc(-c2ccc(S(=O)(=O)N3CCCC3)cc2)o1	45*	0	-13	327	1	1	-1	81
COc1ccc(N2CCN(CCCn3c(=S)[nH]c4ccccc4c3=O)CC2)cc1	23	-3	.	i	-3	0	-2	95
O=C(NCCC1=CCCCC1)C1CCN(c2nnc(-n3cccc3)s2)CC1	3	-1	8	597	2	1	-2	98
NC(=O)C1CCN(CC(=O)N2c3ccccc3CCc3ccccc32)CC1	32	-1	-10	170	1	0	-1	98
COC(=O)NCc1ccc(S(=O)(=O)N2CCOCC2)cc1	72*	-5	3	463	0	1	2	95
O=C(Nc1cc([N+](=O)[O-])ccc1O)c1cccc(NC(=O)c2ccco2)c1	78*	-5	.	230	-2	-1	1	103
CC(=O)COc1coc(CN2CCN(c3ccc(F)cc3)CC2)cc1=O	99*	0	.	548	-1	0	19	96
CCOC(=O)C(C)N1C(=O)S/C(=C/c2cc(C)n(-c3ccccn3)c2C)C1=O (stereo unspecified)	2	-5	8	202	-5	1	.	.
Cc1ccccc1SCC(=O)NCC(c1ccc(F)cc1)N1CCOCC1 (stereo unspecified)	45*	-3	.	357	.	1	.	.	GRK2 CP2=-14;FAM quench CP2=90
O=CN1c2ccccc2CSc2ccccc21	74*	.	.	152	-8	.	-4	100
CC1(C)CC(=O)C2=C(C1)OC(c1cccs1)C(C#N)=C2N (stereo unspecified)	3	-5	-5	206	-1	-1	.	.
Cc1ccc(Nc2c([N+](=O)[O-])cc(C(=O)N3CC(=O)Nc4ccccc43)cc2[N+](=O)[O-])c(C)c1	100*	-2	-14	530	0	2	2	99
O=C(CSc1c2c(nc3ccccc13)CCCC2)NCc1ccco1	0	-39	-6	722	3	1	.	.
CCOC(=O)c1cccc(NC(=O)c2ccc(-n3cnnn3)cc2)c1	24	0	.	442	.	1	-1	104
Cn1ccnc1C(OC(=O)c1ccccc1)C(F)(F)F (stereo unspecified)	6	0	.	856	-1	0	2	94
Cc1ccc(N(C)C(=O)CC(C)S(=O)(=O)c2ccc3c(c2)NC(=O)CO3)cc1 (stereo unspecified)	2	0	.	192	0	0	.	.
Cn1c(-c2ccc(N)cc2)nc2ccccc21	0	2	-4	334	.	0	.	.
COc1ccc(OC)c(C2=NO[C@@H]3C(=O)N(c4cc(Cl)ccc4OC)C(=O)[C@H]23)c1	2	2	8	187	-2	-2	.	.	GRK2 CP2=5;FAM quench CP2=?
SMILES	GRK2 aptamer HTS	Keap1-Nrf2 PPI	EBV gp42 inh	T cell HTS	MEX-5 binding	LANA DNA inh	GRK2 inh confirm	FAM quench CP1	others
CC(=O)c1cccc(NC(=O)c2cc(-c3ccc(C)cc3)on2)c1	2	1	-10	439	2	0	-2	97
CCOC(=O)c1sc2nc3c(SCC(=O)O)cc(C(=O)c4ccccc4O)cn3c(=O)c2c1C	63*	4	-1	333	-1	0	17	98
Cc1oc(-c2ccccc2Cl)nc1CSc1nc2c(c(=O)[nH]1)CCC2	56*	-8	-1	503	-2	1	7	99
CN(c1ccccc1)S(=O)(=O)c1cccc(NC(=O)Cc2n[nH]c(=O)c3ccccc23)c1	0	3	.	628	.	0	.	.
COc1ccc(CNC(=O)C2COc3ccccc3O2)c(OC)c1 (stereo unspecified)	4	-1	6	289	.	11	-3	99
O=C(CCc1nc2ccccc2c(=O)[nH]1)Nc1ccc(F)c([N+](=O)[O-])c1	46*	-2	24	156	-6	1	1	108
Cc1cc(C)c2c(=O)[nH]cnc2n1	0	-1	-1	209	-1	-2	.	.
Cn1c(N2CCN(C(c3ccccc3)c3ccccc3)CC2)nc2ccccc21	98*	1	.	360	0	1	-2	151
N#Cc1c(-c2ccccc2)cc(-c2ccccc2)[nH]c1=O	60*	-2	.	283	1	4	.	.	GRK2 CP2=4;FAM quench CP2=100
CC(C)(O)C1CC[C@@](C)([C@@H]2CC[C@]3(C)[C@H]2[C@H](O)CC2[C@@]4(C)CCC(O)C(C)(C)C4C(OC4OC(CO)C(O)C(O)C4O[C@@H]4OCC(O)C(O)C4O)C[C@]23C)O1 (stereo partly specified)	0	0	.	203	.	1	-2	100
CCn1c2ccc(C)cc2c2nnc(SCCN3CCOCC3)nc21	4	-3	-8	511	1	2	.	.
COc1cccc2[nH]c(C(=O)NC(C)c3ccccc3)cc12 (stereo unspecified)	0	1	.	238	-1	22	.	.
CCC1Sc2ccc(S(=O)(=O)CCC(=O)Nc3c(Cl)cc(OC)cc3OC)cc2NC1=O (stereo unspecified)	3	-4	.	239	-3	0	.	.	GRK2 CP2=18;FAM quench CP2=100
CC(=O)c1sc(NC(=O)CN2C(=O)CCC2=O)nc1C	0	0	.	196	3	0	.	.
